Reference: ChEMBL document CHEMBL4138303, “Discovery and in Vitro Optimization of 3-Sulfamoylbenzamides as ROMK Inhibitors” (ACS Med Chem Lett, 2018)
Residue numbers refer to the chain shown, from its start. Activity calls are given as the source filed them. The rule behind the calls is not given here.

Assays:
[1] = Apparent intrinsic clearance in human liver microsomes; type: ADME, microsome; settings: read-out: CLH(app)
[2] = target: Voltage-gated inwardly rectifying potassium channel KCNH2 (Homo sapiens, UniProt Q12809); assay: Displacement of fluorescent-labelled dofetilide from human ERG expressed in HEK293 cell membrane homogenates; type: cell membranes
Voltage-gated inwardly rectifying potassium channel KCNH2, sequence (Q12809 whole entry): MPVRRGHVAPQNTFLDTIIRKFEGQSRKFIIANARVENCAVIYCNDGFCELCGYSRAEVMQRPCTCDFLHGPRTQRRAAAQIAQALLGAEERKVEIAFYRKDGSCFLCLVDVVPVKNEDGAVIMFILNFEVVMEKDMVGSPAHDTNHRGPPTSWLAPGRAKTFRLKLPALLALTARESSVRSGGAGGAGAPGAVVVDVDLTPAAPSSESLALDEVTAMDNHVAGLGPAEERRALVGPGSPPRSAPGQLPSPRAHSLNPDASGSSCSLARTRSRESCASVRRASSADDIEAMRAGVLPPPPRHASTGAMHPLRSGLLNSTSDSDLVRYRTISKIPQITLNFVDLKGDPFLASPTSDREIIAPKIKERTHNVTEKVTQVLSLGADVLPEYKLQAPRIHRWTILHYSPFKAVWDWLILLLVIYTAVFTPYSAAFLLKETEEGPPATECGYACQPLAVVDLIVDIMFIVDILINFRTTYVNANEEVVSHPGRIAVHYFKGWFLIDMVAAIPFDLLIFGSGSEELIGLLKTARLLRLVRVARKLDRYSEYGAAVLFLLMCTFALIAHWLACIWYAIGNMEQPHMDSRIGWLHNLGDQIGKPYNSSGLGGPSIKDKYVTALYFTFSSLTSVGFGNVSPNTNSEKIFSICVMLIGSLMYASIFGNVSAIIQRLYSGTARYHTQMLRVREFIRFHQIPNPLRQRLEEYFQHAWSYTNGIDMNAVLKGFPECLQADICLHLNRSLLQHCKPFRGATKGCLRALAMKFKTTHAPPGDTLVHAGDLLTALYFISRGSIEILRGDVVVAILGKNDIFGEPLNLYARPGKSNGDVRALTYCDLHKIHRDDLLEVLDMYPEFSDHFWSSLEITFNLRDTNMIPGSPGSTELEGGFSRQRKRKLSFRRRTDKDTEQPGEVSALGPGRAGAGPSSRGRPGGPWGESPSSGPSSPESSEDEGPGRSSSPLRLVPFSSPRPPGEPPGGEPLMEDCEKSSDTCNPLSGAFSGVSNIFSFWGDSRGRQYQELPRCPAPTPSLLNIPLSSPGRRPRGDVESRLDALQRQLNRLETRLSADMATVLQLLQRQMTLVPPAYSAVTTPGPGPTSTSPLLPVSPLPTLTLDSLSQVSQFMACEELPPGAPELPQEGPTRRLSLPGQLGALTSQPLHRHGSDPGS
Outline: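 Ki from displacement of a fluorescently labelled dofetilide derivative from membrane homogenates of HEK-293 cells stably expressing hERG (Kv11.1).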

[3] = Octanol-sodium phosphate buffer partition coefficient, log D of the compound at pH 7.4 by shake flask method; type: physicochemical
[4] = Apparent permeability in MDCK2-LE cells; type: ADME, cell-based, Canis lupus familiaris, MDCK-II; settings: dog
[5] = target: T1, ATP-sensitive inward rectifier potassium channel 1 (Homo sapiens, UniProt P48048); assay: Inhibition of human ROMK2 expressed in HEK293 cells after 20 mins by Thallos-AM dye based fluorescence assay; type: cell-based
T1 sequence (P48048 whole entry): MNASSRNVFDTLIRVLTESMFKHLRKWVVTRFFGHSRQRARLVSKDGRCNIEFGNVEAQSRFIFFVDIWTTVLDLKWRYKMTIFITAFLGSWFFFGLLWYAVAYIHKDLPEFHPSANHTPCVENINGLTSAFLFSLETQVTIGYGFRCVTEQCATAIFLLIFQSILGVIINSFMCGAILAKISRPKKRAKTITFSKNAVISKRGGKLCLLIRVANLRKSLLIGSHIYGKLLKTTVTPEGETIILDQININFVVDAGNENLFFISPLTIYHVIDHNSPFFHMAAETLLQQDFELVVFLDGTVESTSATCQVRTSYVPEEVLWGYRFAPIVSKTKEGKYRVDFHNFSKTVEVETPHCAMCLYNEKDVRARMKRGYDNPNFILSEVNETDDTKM

[6] = target: T2, ATP-sensitive inward rectifier potassium channel 1 (Rattus norvegicus, UniProt P35560); assay: Inhibition of rat ROMK1 expressed in HEK293 cells after 20 mins by Thallos-AM dye based fluorescence assay; type: cell-based
T2 sequence (P35560 whole entry): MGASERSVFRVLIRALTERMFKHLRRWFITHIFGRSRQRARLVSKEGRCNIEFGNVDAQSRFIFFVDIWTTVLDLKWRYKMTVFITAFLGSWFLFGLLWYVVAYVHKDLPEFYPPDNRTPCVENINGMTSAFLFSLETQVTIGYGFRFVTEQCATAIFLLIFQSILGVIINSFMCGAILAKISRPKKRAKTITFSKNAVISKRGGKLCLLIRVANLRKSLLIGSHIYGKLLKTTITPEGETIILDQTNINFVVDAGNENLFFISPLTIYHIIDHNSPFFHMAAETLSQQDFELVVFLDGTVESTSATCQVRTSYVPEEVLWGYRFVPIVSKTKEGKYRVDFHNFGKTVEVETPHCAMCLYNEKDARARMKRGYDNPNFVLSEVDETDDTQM
Outline: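 Thallium (Tl+) flux assay against rat ROMK1, with concentration-response testing up to 30 µM. IC50 values are geometric means of n≥3 replicates unless otherwise indicated and are also reported as pIC50±SD.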

[7] = target: T1, ATP-sensitive inward rectifier potassium channel 1; assay: Inhibition of human ROMK1 expressed in HEK293 cells at -75 mV holding potential by whole cell patch clamp method; type: cell-based
Outline: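 Whole-cell patch clamp on human ROMK1. IC50 comes from a global fit to a five-point concentration-response curve with n≥4 per concentration, reported with 95% CI.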

[8] = target: T3, ATP-sensitive inward rectifier potassium channel 1 (Rattus norvegicus) (UniProt P35560); assay: Inhibition of rat ROMK2 expressed in HEK293 cells at -75 mV holding potential by whole cell patch clamp method; type: cell-based
T3 sequence (whole entry): T2 sequence (P35560 whole entry)

[9] = target: T1, ATP-sensitive inward rectifier potassium channel 1; assay: (§1) Inhibition of human ROMK1 expressed in HEK293 cells after 20 mins by Thallos-AM dye based fluorescence assay; type: cell-based
Outline: (§2)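 Tl+ flux assay on human or rat ROMK1, run as concentration-response. IC50 is the geometric mean of n≥3 replicates, also given as pIC50±SD. Rat ROMK1 testing went up to 30 µM.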

[10] = target: T4, ATP-sensitive inward rectifier potassium channel 1 (Homo sapiens) (UniProt P48048); assay: as §1; type: cell-based; outline: as §2
T4 sequence (whole entry): T1 sequence (P48048 whole entry)

[11] = system: T5, ATP-sensitive inward rectifier potassium channel 1 (Homo sapiens), P48048 [N171D]; assay: Inhibition of human Kir1.1 N171D mutant expressed in HEK293 cells at 100 to 300 nM at -75 mV holding potential by whole cell patch clamp method; type: cell-based
T5 sequence (whole entry): T1 sequence (P48048 whole entry) with N171D
Outline: (§3)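 Whole-cell currents were recorded under voltage clamp in HEK293 cells transiently expressing human ROMK K80M or the human ROMK K80M/N171D double mutant.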

[12] = system: T6, ATP-sensitive inward rectifier potassium channel 1 (Homo sapiens), P48048 [K80M]; assay: Inhibition of human Kir1.1 K80M mutant expressed in HEK293 cells at 100 to 300 nM at -75 mV holding potential by whole cell patch clamp method; type: cell-based; outline: as §3
T6 sequence (whole entry): T1 sequence (P48048 whole entry) with K80M

[13] = target: T7, ATP-sensitive inward rectifier potassium channel 10 (Homo sapiens) (UniProt P78508); assay: Inhibition of Kir4.1 (unknown origin) expressed in CHO cells at 10 uM at -75 mV holding potential by whole cell patch clamp method relative to control; type: cell-based
T7 sequence (whole entry): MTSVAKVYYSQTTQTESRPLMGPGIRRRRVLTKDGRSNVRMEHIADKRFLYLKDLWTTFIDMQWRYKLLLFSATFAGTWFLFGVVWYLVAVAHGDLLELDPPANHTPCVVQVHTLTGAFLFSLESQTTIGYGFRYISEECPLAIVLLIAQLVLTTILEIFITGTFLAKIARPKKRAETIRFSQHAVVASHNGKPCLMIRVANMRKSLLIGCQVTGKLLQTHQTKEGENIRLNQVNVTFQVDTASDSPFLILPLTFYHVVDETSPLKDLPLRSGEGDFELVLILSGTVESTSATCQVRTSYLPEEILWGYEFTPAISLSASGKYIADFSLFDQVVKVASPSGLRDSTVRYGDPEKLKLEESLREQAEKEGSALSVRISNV
Outline: (§4)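 Whole-cell patch-clamp recordings in CHO cells stably expressing either Kir2.1 or Kir4.1.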

[14] = target: T8, Kir2.1 (inward rectifier potassium channel 2) (Homo sapiens, UniProt P63252); assay: Inhibition of Kir2.1 (unknown origin) expressed in CHO cells at 10 uM at -75 mV holding potential by whole cell patch clamp method relative to control; type: cell-based; settings: CHO cells expressing Kir2.1; outline: as §4
T8 sequence (P63252 whole entry): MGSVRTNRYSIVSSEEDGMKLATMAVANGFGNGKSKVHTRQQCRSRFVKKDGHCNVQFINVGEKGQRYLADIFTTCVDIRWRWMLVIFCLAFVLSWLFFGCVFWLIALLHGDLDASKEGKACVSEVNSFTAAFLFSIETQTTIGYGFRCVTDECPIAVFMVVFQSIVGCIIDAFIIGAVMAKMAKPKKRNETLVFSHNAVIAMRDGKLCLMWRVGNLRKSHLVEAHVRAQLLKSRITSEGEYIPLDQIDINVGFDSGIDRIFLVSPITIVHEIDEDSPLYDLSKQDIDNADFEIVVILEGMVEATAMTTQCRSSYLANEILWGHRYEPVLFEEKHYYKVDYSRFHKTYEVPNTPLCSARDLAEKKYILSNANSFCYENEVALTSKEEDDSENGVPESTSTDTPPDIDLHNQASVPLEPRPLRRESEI

[15] = octanol/sodium phosphate buffer, read-out: logD

Row | Structure (SMILES) | CLint scaled [1] | Ki [2] | logD [3, 15] | Papp ([4]; MDCK, read-out: Papp) | IC50 [5] | IC50 [6] | IC50 ([9]; read-out: IC50) | also measured
1 | Cc1noc(CNC(=O)c2ccc(C)c(S(=O)(=O)Nc3ccc(-c4ccno4)cc3)c2)n1 | 25 mL/min/kg | > 40000 nM | 2.3 | 6 ×10⁻⁶ cm/s | 110 nM |  |  | 
2 | Cc1ccc(C(=O)NCc2cn(C)nn2)cc1S(=O)(=O)Nc1ccc(-c2ccno2)cc1 | < 8 mL/min/kg | > 40000 nM | 2.4 | 12 ×10⁻⁶ cm/s | 280 nM | > 30000 nM | 1040 nM | IC50 [7]: 104 nM; inhibition [8]: inactive; IC50 ([9]; read-out: pIC50 (converted)): 1260 nM; inhibition [10]: Dose-dependent effect
3 | COc1ccc(C(=O)NC(C)c2cnn(C)n2)cc1S(=O)(=O)Nc1ccc(Cl)cc1 (single isomer, unassigned; (-)) [listing 1 of 2 here] | < 8 mL/min/kg | 28000 nM | 2.6 | 16 ×10⁻⁶ cm/s | 160 nM | > 30000 nM | 391 nM | IC50 [7]: 61 nM
4 | Cc1noc(CNC(=O)c2ccc(C)c(S(=O)(=O)Nc3ccc(Cl)cc3)c2)n1 | 35 mL/min/kg | > 40000 nM | 3 | 19 ×10⁻⁶ cm/s | 85 nM | > 30000 nM | 777 nM | IC50 [7]: 62 nM; inhibition [10]: Dose-dependent effect
5 | Cc1noc(CNC(=O)c2ccc(C)c(S(=O)(=O)Nc3ccc(-c4cnco4)cc3)c2)n1 | 69 mL/min/kg | > 40000 nM | 2.2 | 10 ×10⁻⁶ cm/s | 35 nM |  |  | 
6 | O=[N+]([O-])c1ccc2nc(COCc3nc4ccc([N+](=O)[O-])cc4[nH]3)[nH]c2c1 |  |  |  |  |  | 420 nM | 744 nM | 
7 | COc1ccc(C(=O)NC(C)c2cnn(C)n2)cc1S(=O)(=O)Nc1ccc(Cl)cc1 (single isomer, unassigned; (-)) [listing 2 of 2 here] |  |  |  |  |  |  |  | inhibition [11]: Active; inhibition [12]: Active; inhibition [8]: inactive; inhibition [10]: Dose-dependent effect
8 | Cc1ccc(NS(=O)(=O)c2cc(C(=O)NCc3cccnc3)ccc2C)cc1 | 120 mL/min/kg | > 40000 nM | 3 | 15 ×10⁻⁶ cm/s | 6500 nM |  |  | inhibition [13]: 19%; inhibition at 10 µM [14]: 13%
9 | Cc1ccc(C(=O)NCc2cn(C)nn2)cc1S(=O)(=O)Nc1ccc(Cl)cc1 | < 9 mL/min/kg | > 40000 nM | 2.9 | 19 ×10⁻⁶ cm/s | 86 nM |  |  | 
10 | Cc1ccc(NS(=O)(=O)c2cc(C(=O)NCc3nc(C)no3)ccc2C)cc1 | 30 mL/min/kg | > 40000 nM | 2.7 | 20 ×10⁻⁶ cm/s | 440 nM |  |  | 
11 | COc1ccc(C(=O)NCc2nc(C)no2)cc1S(=O)(=O)Nc1ccc(C)cc1 | 10 mL/min/kg | > 40000 nM | 2.3 | 8 ×10⁻⁶ cm/s | 1300 nM |  |  | 
12 | Cc1ccc(NS(=O)(=O)c2cccc(C(=O)NCc3nc(C)no3)c2)cc1 | 9 mL/min/kg | > 40000 nM | 2.3 | 22 ×10⁻⁶ cm/s | 17000 nM |  |  | 
13 | COc1ccc(C(=O)NC(C)c2cnn(C)n2)cc1S(=O)(=O)Nc1ccc(Cl)cc1 (single isomer, unassigned; (+)) |  | > 40000 nM |  |  | 13000 nM |  |  | logD ([3]; octanol/water): 2.7; Papp ([4]; mdck-ii): 11 ×10⁻⁶ cm/s
